Measurements from ChEMBL document CHEMBL1921718, “Structure-activity relationships in toll-like receptor 2-agonists leading to simplified monoacyl lipopeptides” (J Med Chem, 2011).
Calls of active or inactive are those of the source. The rule behind the calls is not given here.

Assays:
[1] = Upregulation of CD11b expression in human […] by flow cytometric analysis; type: functional, cell-based
Procedure, shortened: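 Fresh heparinized or anticoagulated human whole blood from healthy adults, incubated with graded compound dilutions 1 h at 37 °C, with saline negative controls. Kept on ice 15 min, then stained with anti-CD11b on ice 30 min so only surface CD11b was labelled. Red cells lysed and leukocytes fixed in one step; PE single-colour flow cytometry on 20,000 gated events.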

[2] = Upregulation of p38 MAPK expression in […] […] by flow cytometric analysis; type: functional, cell-based; conditions: Homo sapiens
Procedure, shortened: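 Heparinized fresh human whole blood exposed to graded compound concentrations in saline for 15 min at 37 °C. Red cells lysed and leukocytes fixed in one step, then permeabilized in ice-cold methanol 30 min. Stained with PE anti-phospho-p38MAPK (pT180/pY182, α/β/γ/δ isoforms). Single-colour PE flow cytometry on 20,000 gated events.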

[3] = biological target: Toll-like receptor 2 (Homo sapiens, UniProt O60603); test: Agonist activity at human TLR2 expressed in HEK293 cells assessed as NF-kappaB induction measured soluble alkaline phosphatase after 12 hrs by spectrophotometric analysis; type: functional, cell-based
Procedure, shortened: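 HEK-Blue cells (HEK293 stably transfected with human TLR2 and NF-κB-driven secreted alkaline phosphatase) kept in selection medium with zeocin and normocin; seeded ~10^5 cells/mL, grown to confluency, then stimulated 12 h with serially diluted compounds. Supernatant sAP read spectrophotometrically at 620 nm using an alkaline phosphatase-specific chromogen in the detection medium.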

[4] = Aqueous solubility of the compound; type: physicochemical; conditions: buffer

Toll-like receptor 2, sequence (O60603 whole entry): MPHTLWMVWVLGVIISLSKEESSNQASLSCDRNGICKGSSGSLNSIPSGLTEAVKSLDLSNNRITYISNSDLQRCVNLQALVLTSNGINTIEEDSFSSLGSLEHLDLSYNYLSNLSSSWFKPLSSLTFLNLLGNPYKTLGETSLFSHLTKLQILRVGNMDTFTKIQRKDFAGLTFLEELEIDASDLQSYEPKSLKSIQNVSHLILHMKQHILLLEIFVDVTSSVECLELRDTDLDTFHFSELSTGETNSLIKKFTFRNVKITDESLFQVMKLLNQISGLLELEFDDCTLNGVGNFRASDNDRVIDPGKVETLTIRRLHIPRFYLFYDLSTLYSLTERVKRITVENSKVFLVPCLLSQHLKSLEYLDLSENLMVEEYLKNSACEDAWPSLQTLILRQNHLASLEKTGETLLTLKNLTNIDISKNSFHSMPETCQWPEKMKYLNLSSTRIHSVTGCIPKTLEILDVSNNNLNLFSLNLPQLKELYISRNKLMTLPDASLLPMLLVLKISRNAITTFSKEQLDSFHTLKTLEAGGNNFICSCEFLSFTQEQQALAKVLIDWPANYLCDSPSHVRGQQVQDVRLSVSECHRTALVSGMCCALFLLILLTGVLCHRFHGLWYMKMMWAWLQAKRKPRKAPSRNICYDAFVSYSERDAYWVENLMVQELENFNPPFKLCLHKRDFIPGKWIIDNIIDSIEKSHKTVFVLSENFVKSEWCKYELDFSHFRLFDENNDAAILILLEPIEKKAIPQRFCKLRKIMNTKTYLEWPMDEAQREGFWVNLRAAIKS

For `CCCCCCCCCCCCCCCC(=O)OCC(CSC[C@H](N)C(=O)N[C@@H](CO)C(=O)O)OC(=O)CCCCCCCCCCCCCCC` (mixture of isomers), which Activity [1] is on record?
Its Activity is “Active”.

What about the Activity [2] of the same compound?
The Activity was “Active”.

With `CCCCCCCCCCCCCCCC(=O)OC[C@H](CSC(C)(C)[C@@H](N)C(=O)N[C@@H](CO)C(=O)OC)OC(=O)CCCCCCCCCCCCCCC` as the compound, how does the EC50 [3] read?
Its EC50 is greater than 1000 nM.

Which EC50 [3] does the source give for `CCCCCCCCCCCCCCCCCC(=O)OC[C@H](CSC[C@H](N)C(=O)N[C@@H](CO)C(=O)O)OC(=O)CCCCCCCCCCCCCCCCC` here?
The EC50 was 1.47 nM.

With `CCCCCCCCCCCCCCCCOC(=O)CSC[C@H](N)C(=O)N[C@@H](CO)C(=O)OC` as the compound, how does the EC50 [3] read?
Its EC50 is greater than 1000 nM.

Which EC50 [3] does the source give for `CCCCC/C=C\C/C=C\CCCCCCCC(=O)OC[C@H](CSC[C@H](N)C(=O)NCC(=O)OC(C)C)OC(=O)CCCCCCC/C=C\C/C=C\CCCCC` here?
The EC50 was 1 nM.

Which EC50 [3] does the source give for `CCCCCCCCCCCCCCCC(=O)O[C@H](COC(=O)CNCCCOCCOCCOCC)CSC[C@H](N)C(=O)N[C@@H](CO)C(=O)O` here?
The EC50 was 2.11 nM.

What about the solubility [4] of the same compound?
The solubility was “soluble”.

With `CCCCCCCCCCCCCCCC(=O)O[C@H](CO)CSC[C@H](N)C(=O)N[C@@H](CO)C(=O)O` as the compound, how does the EC50 [3] read?
The EC50 was 1.86 nM.

For `CCCCCCCCCCCCCCCC(=O)OC[C@H](CSC[C@H](NC(=O)CC[C@H](N)C(=O)O)C(=O)NCC(=O)OC(C)C)OC(=O)CCCCCCCCCCCCCCC`, which EC50 [3] is on record?
Its EC50 is greater than 1000 nM.

With `CC/C=C\C/C=C\C/C=C\CCCCCCCC(=O)OC[C@H](CSC[C@H](N)C(=O)NCC(=O)OC(C)C)OC(=O)CCCCCCC/C=C\C/C=C\C/C=C\CC` as the compound, how does the EC50 [3] read?
Its EC50 is 0.87 nM.

With `CCCCCCCCCCCCCCCC(=O)OC[C@H](C[Se]C[C@H](N)C(=O)N[C@@H](CO)C(=O)OC)OC(=O)CCCCCCCCCCCCCCC` as the compound, how does the EC50 [3] read?
Its EC50 is 0.26 nM.

For `CCOCCOCCOCCCNCC(=O)OC[C@H](CSC[C@H](N)C(=O)N[C@@H](CO)C(=O)O)OC(=O)CNCCCOCCOCCOCC`, which EC50 [3] is on record?
The EC50 was greater than 1000 nM.

With `CCCCCCCCCCCCCCCC(=O)OC[C@H](CSC[C@H](N)C(=O)NCC(=O)OC(C)C)OC(=O)CCCCCCCCCCCCCCC` as the compound, how does the EC50 [3] read?
The EC50 was 0.45 nM.

With `CCCCCCCCCCCCCCCC(=O)OC[C@H](CSCC[C@H](N)C(=O)N[C@@H](CO)C(=O)O)OC(=O)CCCCCCCCCCCCCCC` as the compound, how does the EC50 [3] read?
Its EC50 is greater than 1000 nM.

Which EC50 [3] does the source give for `CCCCCCCCCCCC(=O)OC[C@H](CSC[C@H](N)C(=O)N[C@@H](CO)C(=O)O)OC(=O)CCCCCCCCCCC` here?
The EC50 was 6.48 nM.

With `CCCCCCCCCCCCCCCC(=O)OC[C@H](CSCCC(=O)N[C@@H](CO)C(=O)OC)OC(=O)CCCCCCCCCCCCCCC` as the compound, how does the EC50 [3] read?
Its EC50 is greater than 1000 nM.

With `CCCCCCCCCCCCCCCC(=O)OCCCSC[C@H](N)C(=O)N[C@@H](CO)C(=O)OC` as the compound, how does the EC50 [3] read?
Its EC50 is greater than 1000 nM.

What does the source list for `CCCCCCCCCCCCCCCC(=O)O[C@H](COC(=O)CNCCCNCCCCNCCCN)CSC[C@H](N)C(=O)N[C@@H](CO)C(=O)O`?
EC50 [3]: 3.23 nM; solubility [4]: soluble

Which EC50 [3] does the source give for `CCCCCCCCCCCCCCCC(=O)OC[C@H](CSC(C)(C)[C@H](N)C(=O)N[C@@H](CO)C(=O)O)OC(=O)CCCCCCCCCCCCCCC` here?
The EC50 was greater than 1000 nM.

Which EC50 [3] does the source give for `CCCCCCCCCCCCCCCC(=O)OC[C@@H](O)CSC[C@H](N)C(=O)N[C@@H](CO)C(=O)O` here?
Its EC50 is 1.95 nM.

With `CCCCCCCCCCCCCCCC(=O)O[C@H](COC(=O)CNCCCOCCOCCOCCCN)CSC[C@H](N)C(=O)N[C@@H](CO)C(=O)O` as the compound, how does the EC50 [3] read?
The EC50 was 1.55 nM.

And the solubility [4]?
The solubility was “soluble”.

Which EC50 [3] does the source give for `CCCCCCCCCCCCCC(=O)OC[C@H](CSC[C@H](N)C(=O)N[C@@H](CO)C(=O)O)OC(=O)CCCCCCCCCCCCC` here?
The EC50 was 0.56 nM.

For `CCCCCCCCCCCCCCCCOC(=O)CCSC[C@H](N)C(=O)N[C@@H](CO)C(=O)OC`, which EC50 [3] is on record?
Its EC50 is greater than 1000 nM.

With `CCCCCCCCCCCCCCCC(=O)OCCSC[C@H](N)C(=O)N[C@@H](CO)C(=O)OC` as the compound, how does the EC50 [3] read?
The EC50 was 4.44 nM.

And the Activity [1]?
The Activity was “Active”.

And the Activity [2]?
The Activity was “Active”.
